Key:
MT4 = experiment: Antiproliferative activity against human MT4 cells assessed as reduction of growth by MTT assay; format: functional, cell-based
In short: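 MT-4 lymphoblastoid T cells (ATCC) in RPMI 1640 with 10% FCS, penicillin/streptomycin, checked for mycoplasma. 1 × 10⁴ mock-infected cells per well with serial dilutions from a 100 mM DMSO stock. Incubated 4 days at 37 °C, viable cells counted by MTT. IC50 versus untreated controls by linear regression. Mean of three separate experiments.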

HL-60(TB) = experiment: Growth inhibition of human HL-60(TB) cells after 48 hrs by sulforhodamine B assay; format: functional; details: HL-60, 48 h
In short: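 NCI 60-cell-line screen protocol: cells exposed to compound at five 10-fold dilutions from 10^-4 to 10^-8 M for the last 48 h of a 72 h incubation. Sulforhodamine B protein assay estimated viability/growth. GI50 (50% growth inhibition) derived; where not reached or exceeded, reported as greater or less than the highest or lowest concentration tested.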

K562 = experiment: Growth inhibition of human K562 cells after 48 hrs by sulforhodamine B assay; format: functional; details: K562, 48 h
In short: (§1)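 NCI screen panel. Five 10-fold concentrations from 10^-4 to 10^-8 M. Exposure for the last 48 h of a 72 h incubation. Growth estimated by sulforhodamine B protein assay. GI50 is the concentration giving 50% growth inhibition. Where that level was not reached or was exceeded, the value is given as above or below the highest or lowest concentration tested.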

MOLT-4 = experiment: Growth inhibition of human MOLT4 cells after 48 hrs by sulforhodamine B assay; format: functional; details: MOLT-4, 48 h; in short: as §1
[1] = Growth inhibition of human […] cells after 48 hrs by sulforhodamine B assay; format: functional; in short: as §1
SR = experiment: Growth inhibition of human SR cells after 48 hrs by sulforhodamine B assay; format: functional
In short: (§2)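 NCI in vitro panel screen. Compounds tested at five 10-fold dilutions, 10^-4 to 10^-8 M. Cells in 96-well plates were exposed for the last 48 h of a 72 h incubation. Viability/growth was read by sulforhodamine B protein assay. GI50 is the concentration giving 50% growth inhibition. Values beyond the tested range are reported as greater or less than the maximum or minimum concentration.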

A549 = experiment: Growth inhibition of human A549 cells after 48 hrs by sulforhodamine B assay; format: functional; details: A549, 48 h; in short: as §1
EKVX = experiment: Growth inhibition of human EKVX cells after 48 hrs by sulforhodamine B assay; format: functional; in short: as §1
HOP-62 = experiment: Growth inhibition of human HOP62 cells after 48 hrs by sulforhodamine B assay; format: functional; details: HOP-62, 48 h; in short: as §1
HOP-92 = experiment: Growth inhibition of human HOP92 cells after 48 hrs by sulforhodamine B assay; format: functional; details: HOP-92, 48 h; in short: as §1
NCI-H23 = experiment: Growth inhibition of human NCI-H23 cells after 48 hrs by sulforhodamine B assay; format: functional; details: NCI-H23, 48 h; in short: as §1
NCI-H322M = experiment: Growth inhibition of human NCI-H322M cells after 48 hrs by sulforhodamine B assay; format: functional; in short: as §1
NCI-H460 = experiment: Growth inhibition of human NCI-H460 cells after 48 hrs by sulforhodamine B assay; format: functional; details: NCI-H460, 48 h; in short: as §1
COLO 205 = experiment: Growth inhibition of human COLO205 cells after 48 hrs by sulforhodamine B assay; format: functional; details: COLO 205, 48 h; in short: as §1
HCT-116 = experiment: Growth inhibition of human HCT116 cells after 48 hrs by sulforhodamine B assay; format: functional; details: HCT-116, 48 h; in short: as §1
HCT-15 = experiment: Growth inhibition of human HCT15 cells after 48 hrs by sulforhodamine B assay; format: functional; details: HCT-15, 48 h; in short: as §1
HT-29 = experiment: Growth inhibition of human HT-29 cells after 48 hrs by sulforhodamine B assay; format: functional; details: HT-29, 48 h; in short: as §1
KM12 = experiment: Growth inhibition of human KM12 cells after 48 hrs by sulforhodamine B assay; format: functional; details: KM12, 48 h; in short: as §1
SW-620 = experiment: Growth inhibition of human SW620 cells after 48 hrs by sulforhodamine B assay; format: functional; details: SW-620, 48 h; in short: as §2
SF-268 = experiment: Growth inhibition of human SF268 cells after 48 hrs by sulforhodamine B assay; format: functional; details: SF-268, 48 h; in short: as §1
SF-295 = experiment: Growth inhibition of human SF295 cells after 48 hrs by sulforhodamine B assay; format: functional; details: SF-295, 48 h; in short: as §1
SNB-19 = experiment: Growth inhibition of human SNB19 cells after 48 hrs by sulforhodamine B assay; format: functional; details: SNB-19, 48 h; in short: as §2
SNB-75 = experiment: Growth inhibition of human SNB75 cells after 48 hrs by sulforhodamine B assay; format: functional; details: SNB-75, 48 h; in short: as §2
U-251 = experiment: Growth inhibition of human U251 cells after 48 hrs by sulforhodamine B assay; format: functional; details: U-251, 48 h; in short: as §2
LOX IMVI = experiment: Growth inhibition of human LOXIMVI cells after 48 hrs by sulforhodamine B assay; format: functional; in short: as §1
Malme-3M = experiment: Growth inhibition of human MALME-3M cells after 48 hrs by sulforhodamine B assay; format: functional; in short: as §1
M14 = experiment: Growth inhibition of human M14 cells after 48 hrs by sulforhodamine B assay; format: functional; details: M14, 48 h; in short: as §1
SK-MEL-2 = experiment: Growth inhibition of human SK-MEL-2 cells after 48 hrs by sulforhodamine B assay; format: functional; details: SK-MEL-2, 48 h; in short: as §1
SK-MEL-28 = experiment: Growth inhibition of human SK-MEL-28 cells after 48 hrs by sulforhodamine B assay; format: functional; details: SK-MEL-28, 48 h; in short: as §1
SK-MEL-5 = experiment: Growth inhibition of human SK-MEL-5 cells after 48 hrs by sulforhodamine B assay; format: functional; details: SK-MEL-5, 48 h; in short: as §1
UACC-257 = experiment: Growth inhibition of human UACC257 cells after 48 hrs by sulforhodamine B assay; format: functional; details: UACC-257, 48 h; in short: as §2
UACC-62 = experiment: Growth inhibition of human UACC62 cells after 48 hrs by sulforhodamine B assay; format: functional; details: UACC-62, 48 h; in short: as §2
IGROV-1 = experiment: Growth inhibition of human IGROV1 cells after 48 hrs by sulforhodamine B assay; format: functional; details: IGROV-1, 48 h; in short: as §1
OVCAR-3 = experiment: Growth inhibition of human OVCAR-3 cells after 48 hrs by sulforhodamine B assay; format: functional; details: OVCAR-3, 48 h; in short: as §1
OVCAR-4 = experiment: Growth inhibition of human OVCAR4 cells after 48 hrs by sulforhodamine B assay; format: functional; details: OVCAR-4, 48 h; in short: as §1
OVCAR-8 = experiment: Growth inhibition of human OVCAR8 cells after 48 hrs by sulforhodamine B assay; format: functional; details: OVCAR-8, 48 h; in short: as §1
SK-OV-3 = experiment: Growth inhibition of human SKOV3 cells after 48 hrs by sulforhodamine B assay; format: functional; details: SK-OV-3, 48 h; in short: as §1
786-0 = experiment: Growth inhibition of human 786-0 cells after 48 hrs by sulforhodamine B assay; format: functional; details: 786-0, 48 h; in short: as §1
ACHN = experiment: Growth inhibition of human ACHN cells after 48 hrs by sulforhodamine B assay; format: functional; in short: as §1
CAKI-1 = experiment: Growth inhibition of human Caki1 cells after 48 hrs by sulforhodamine B assay; format: functional; details: CAKI-1, 48 h; in short: as §1
RXF 393 = experiment: Growth inhibition of human RXF393 cells after 48 hrs by sulforhodamine B assay; format: functional; details: RXF 393, 48 h; in short: as §1
SN12C = experiment: Growth inhibition of human SN12C cells after 48 hrs by sulforhodamine B assay; format: functional; in short: as §2
TK-10 = experiment: Growth inhibition of human TK10 cells after 48 hrs by sulforhodamine B assay; format: functional; details: TK-10, 48 h; in short: as §2
UO-31 = experiment: Growth inhibition of human UO31 cells after 48 hrs by sulforhodamine B assay; format: functional; details: UO-31, 48 h; in short: as §2
PC-3 = experiment: Growth inhibition of human PC3 cells after 48 hrs by sulforhodamine B assay; format: functional; details: PC-3, 48 h; in short: as §1
DU-145 = experiment: Growth inhibition of human DU145 cells after 48 hrs by sulforhodamine B assay; format: functional; details: DU-145, 48 h; in short: as §1
NCI/ADR-RES = experiment: Growth inhibition of human NCI/ADR-RES cells after 48 hrs by sulforhodamine B assay; format: functional; in short: as §1
MDA-MB-231 = experiment: Growth inhibition of human MDA-MB-231 cells after 48 hrs by sulforhodamine B assay; format: functional; details: MDA-MB-231, 48 h; in short: as §1
MDA-MB-435 = experiment: Growth inhibition of human MDA-MB-435 cells after 48 hrs by sulforhodamine B assay; format: functional; details: MDA-MB-435, 48 h; in short: as §1
BT-549 = experiment: Growth inhibition of human BT549 cells after 48 hrs by sulforhodamine B assay; format: functional; details: BT-549, 48 h; in short: as §1
T47D = experiment: Growth inhibition of human T47D cells after 48 hrs by sulforhodamine B assay; format: functional; in short: as §2

COC(=O)/C(C#N)=C/N1CCN(C(=O)c2ccco2)C1=S
IC50 (MT4): 5 µM | GI50 (HL-60(TB)): 6.9 µM | GI50 (K562): 3.7 µM | GI50 (MOLT-4): 7.4 µM | GI50 [1]: 3.3 µM | GI50 (SR): 2100 nM | GI50 (A549): 14.6 µM | GI50 (EKVX): 10.2 µM | GI50 (HOP-62): 22.3 µM | GI50 (HOP-92): 14 µM | GI50 (NCI-H23): 13.2 µM | GI50 (NCI-H322M): 14 µM | GI50 (NCI-H460): 2500 nM | GI50 (COLO 205): 31.7 µM | GI50 (HCT-116): 4 µM | GI50 (HCT-15): 3000 nM | GI50 (HT-29): 12.2 µM | GI50 (KM12): 3.3 µM | GI50 (SW-620): 5.2 µM | GI50 (SF-268): 4.8 µM | GI50 (SF-295): 26 µM | GI50 (SNB-19): 54.9 µM | GI50 (SNB-75): 15.5 µM | GI50 (U-251): 6.8 µM | GI50 (LOX IMVI): 2400 nM | GI50 (Malme-3M): 32.7 µM | GI50 (M14): 6.4 µM | GI50 (SK-MEL-2): 2900 nM | GI50 (SK-MEL-28): 13 µM | GI50 (SK-MEL-5): 14.8 µM | GI50 (UACC-257): 5.9 µM | GI50 (UACC-62): 10.8 µM | GI50 (IGROV-1): 6.2 µM | GI50 (OVCAR-3): 4.9 µM | GI50 (OVCAR-4): 23.3 µM | GI50 (OVCAR-8): 15.5 µM | GI50 (SK-OV-3): 28.2 µM | GI50 (786-0): 6.3 µM | GI50 (ACHN): 4.8 µM | GI50 (CAKI-1): 3.4 µM | GI50 (RXF 393): 3.1 µM | GI50 (SN12C): 3.7 µM | GI50 (TK-10): 3.6 µM | GI50 (UO-31): 5.2 µM | GI50 (PC-3): 6.8 µM | GI50 (DU-145): 3.5 µM | GI50 (NCI/ADR-RES): 24 µM | GI50 (MDA-MB-231): 4.2 µM | GI50 (MDA-MB-435): 6.8 µM | GI50 (BT-549): 4.2 µM | GI50 (T47D): 4.6 µM

Source: ChEMBL document CHEMBL1138555, “N-acylated and N,N'-diacylated imidazolidine-2-thione derivatives and N,N'-diacylated tetrahydropyrimidine-2(1H)-thione analogues: synthesis and antiproliferative activity” (Eur J Med Chem, 2009)
